Source: paper PMC6511231 (Cell reports, 2018)
Entries after “also recorded” stand apart in the source; their conditions may differ. Like-named read-outs stand apart in the source and are kept apart here. One block for each molecule: values may come before it.

Key:
[1] = target: T1, mouse LIN28Δ, mouse TUT4 and pre-let-7g (Mus musculus, UniProt Q8K3Y3); test: LIN28-mediated let-7 oligouridylation assay; type: biochemical; details: for Inhibition of LIN28-mediated oligouridylation: 40 μM compound, 37°C, denaturing PAGE
T1 sequence (Q8K3Y3 16-184): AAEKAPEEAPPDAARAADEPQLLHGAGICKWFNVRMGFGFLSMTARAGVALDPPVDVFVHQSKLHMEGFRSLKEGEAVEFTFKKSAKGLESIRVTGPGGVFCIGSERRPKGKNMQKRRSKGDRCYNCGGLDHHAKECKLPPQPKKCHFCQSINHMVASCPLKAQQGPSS
T1 sequence (B2RX14 230-1424 partner): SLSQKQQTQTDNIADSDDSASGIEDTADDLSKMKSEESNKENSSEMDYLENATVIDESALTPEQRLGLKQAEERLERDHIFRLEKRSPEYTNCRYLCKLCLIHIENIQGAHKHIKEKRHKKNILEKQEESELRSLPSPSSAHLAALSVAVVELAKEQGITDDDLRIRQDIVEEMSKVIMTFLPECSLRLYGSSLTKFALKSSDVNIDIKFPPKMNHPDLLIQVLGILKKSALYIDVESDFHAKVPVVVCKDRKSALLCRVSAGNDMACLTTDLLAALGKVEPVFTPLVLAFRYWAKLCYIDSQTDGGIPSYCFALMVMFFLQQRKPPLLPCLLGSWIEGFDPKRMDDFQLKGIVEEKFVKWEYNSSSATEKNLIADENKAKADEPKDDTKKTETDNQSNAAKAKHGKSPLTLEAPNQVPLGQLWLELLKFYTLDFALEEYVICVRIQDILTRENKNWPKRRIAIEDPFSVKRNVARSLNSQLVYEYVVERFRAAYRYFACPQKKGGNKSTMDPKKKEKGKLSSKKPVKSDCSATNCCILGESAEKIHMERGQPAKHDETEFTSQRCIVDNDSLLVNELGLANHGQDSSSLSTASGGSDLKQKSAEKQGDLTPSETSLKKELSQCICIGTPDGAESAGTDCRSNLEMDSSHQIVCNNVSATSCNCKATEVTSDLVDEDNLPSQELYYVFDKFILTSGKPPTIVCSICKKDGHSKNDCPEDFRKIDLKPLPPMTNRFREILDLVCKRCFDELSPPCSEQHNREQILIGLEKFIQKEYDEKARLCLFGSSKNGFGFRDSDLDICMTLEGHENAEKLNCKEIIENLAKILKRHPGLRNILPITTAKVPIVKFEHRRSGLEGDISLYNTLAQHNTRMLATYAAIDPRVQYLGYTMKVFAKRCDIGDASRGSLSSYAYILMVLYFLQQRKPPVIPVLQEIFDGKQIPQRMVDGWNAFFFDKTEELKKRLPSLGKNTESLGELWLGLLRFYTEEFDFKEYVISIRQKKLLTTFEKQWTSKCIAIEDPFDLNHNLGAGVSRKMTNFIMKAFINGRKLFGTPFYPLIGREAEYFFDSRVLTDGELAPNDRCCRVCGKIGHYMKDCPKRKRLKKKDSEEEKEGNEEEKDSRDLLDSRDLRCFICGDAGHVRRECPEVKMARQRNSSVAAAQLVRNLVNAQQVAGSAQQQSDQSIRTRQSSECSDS
In short: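 Mouse LIN28A, mouse TUT4 (230–1424) and in vitro-transcribed, T4 PNK-radiolabelled pre-let-7g were incubated with test compound (40 μM screen; 80 μM follow-up) for 40 min at 37°C. Buffer: 20 mM Tris 7.5, 5% glycerol, 6 mM MgCl2, 6 mM DTT, 50 μM ZnCl2, 40 mM KCl, 200 μM UTP. Reactions were stopped with EDTA/SDS/proteinase K (50°C, 30 min) and run on denaturing PAGE. RNA and DMSO served as controls.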

HeLaLIN28A = test: let-7-sensitive dual luciferase reporter assay, HeLaLIN28A; type: cell-based, human; details: 100 μM or higher concentrations, 48 hr
In short: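 A HeLa clone stably expressing low-level FLAG-LIN28A plus the 8×let-7 Renilla/firefly dual-luciferase sensor was treated 48 hr with vehicle (DMSO) or test compound at the indicated concentrations. Dual luciferase activity was then assayed, with firefly as internal control. Runs used 3 or 5 biological replicates; Student's t test against vehicle.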

[2] = target: mouse LIN28Δ:preE-let-7d complex (Mus musculus, UniProt Q8K3Y3); test: HSQC spectroscopy; type: binding; details: 15N-labeled mouse LIN28Δ with unlabeled preE-let-7d
[3] = tested on: LIN28-expressing mouse embryonic stem cells; test: Toxicity to mouse embryonic stem cells; type: cell-based
[4] = tested on: HeLa cells that do not express LIN28; test: Toxicity to HeLa cells; type: cell-based, human
Solubility in solution = type: physicochemical; details: water / solution
LIN28Δ [5] = target: T2, LIN28Δ (human, UniProt Q9H9Z2 16-187); test: competition
T2 sequence: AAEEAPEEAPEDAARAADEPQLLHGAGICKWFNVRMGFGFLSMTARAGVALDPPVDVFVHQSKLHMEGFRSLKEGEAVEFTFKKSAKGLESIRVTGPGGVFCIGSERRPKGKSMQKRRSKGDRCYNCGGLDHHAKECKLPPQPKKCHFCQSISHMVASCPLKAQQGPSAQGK

LIN28ΔY140A = target: T3, LIN28ΔY140A (human, UniProt Q9H9Z2 16-187, Y140A); test: fluorescence polarization
T3 sequence: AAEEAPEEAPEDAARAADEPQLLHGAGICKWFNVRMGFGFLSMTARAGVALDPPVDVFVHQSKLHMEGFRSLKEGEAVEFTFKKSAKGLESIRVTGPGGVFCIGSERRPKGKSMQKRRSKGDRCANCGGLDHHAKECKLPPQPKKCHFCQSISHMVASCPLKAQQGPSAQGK

LIN28ΔF73A/Y140A = target: T4, LIN28ΔF73A/Y140A (human, UniProt Q9H9Z2 16-187, F73A;Y140A); test: fluorescence polarization
T4 sequence: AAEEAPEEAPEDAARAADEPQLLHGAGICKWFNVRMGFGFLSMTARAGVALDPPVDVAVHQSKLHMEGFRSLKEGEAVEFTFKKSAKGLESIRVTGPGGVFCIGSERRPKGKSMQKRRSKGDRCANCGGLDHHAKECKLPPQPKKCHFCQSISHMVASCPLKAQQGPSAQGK

LIN28ΔF73A [6] = target: T5, LIN28ΔF73A (human, UniProt Q9H9Z2 16-187, F73A); test: fluorescence polarization
T5 sequence: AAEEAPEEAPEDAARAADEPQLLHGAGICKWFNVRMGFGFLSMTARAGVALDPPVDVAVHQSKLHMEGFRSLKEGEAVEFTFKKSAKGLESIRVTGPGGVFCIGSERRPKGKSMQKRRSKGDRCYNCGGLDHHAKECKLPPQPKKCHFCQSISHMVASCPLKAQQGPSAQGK

LIN28Δ [7] = target: T2, LIN28Δ; test: fluorescence polarization
LIN28ΔF73A [8] = target: T5, LIN28ΔF73A; test: competition
LIN28Δ [9] = target: T2, LIN28Δ; test: competition; remark: listed apart in the source

Inhibition of LIN28-mediated oligouridylation [1]: completely inhibited
Molecule: CC1(C)C(=O)N=C2C1=C(O)C(=O)c1ccccc12 [BVT-948]

Inhibition of LIN28-mediated oligouridylation [1]: completely inhibited
Molecule: Cc1cc2c(C(C)C)c(O)c(O)c(C=O)c2c(O)c1-c1c(C)cc2c(C(C)C)c(O)c(O)c(C=O)c2c1O [Gossypol]

Inhibition of LIN28-mediated let-7 oligouridylation ([1]; 80 μM, compared to DMSO negative control): weak activities
Molecule: CNc1cncc(C(=O)O)c1 [5-(methylamino)nicotinic acid]
Relative Renilla luciferase activity (HeLaLIN28A): significant reduction of the relative Renilla luciferase activity; also recorded: weak activities

Inhibition of LIN28-mediated oligouridylation [1]: completely inhibited
Molecule: C=CC(C)(C)c1[nH]c2ccccc2c1C1=C(O)C(=O)C(c2c[nH]c3c(CC=C(C)C)cccc23)=C(O)C1=O [DAQ-B1, demethylasterriquinone B1]

Inhibition of LIN28-mediated oligouridylation [1]: completely inhibited
Solubility (Solubility in solution): poor solubility in solution
Molecule: O=C1C=CC(=NS(=O)(=O)c2ccc(C(=O)O)cc2)C=C1 [LI20]

Further lines, the molecule ahead of its results:

Molecule: c1ccc(CN(CCN(Cc2ccccn2)Cc2ccccn2)Cc2ccccn2)nc1 [TPEN]
Inhibition of LIN28-mediated oligouridylation [1]: completely inhibited
HSQC peak intensity changes [2]: a number of peaks had significant reduction in intensity
Toxicity [3]: shows toxicity
Toxicity [4]: shows toxicity

B1: preE-let-7f-1 unlabeled (structured_RNA)
RNA: GGGGUAGUGAUUUUACCCUGUUUAGGAGAU
IC50 (LIN28Δ [5]): 44 nM

B2: CSD-binding riboprobe (structured_RNA)
RNA: GGGGUAGUGAUUUUACCCUGUUUA
IC50 (LIN28Δ [5]): 157 nM

B3: preE-let-7f-1-FAM (structured_RNA)
RNA: GGGGUAGUGAUUUUACCCUGUUUAGGAGAU
Kd (LIN28ΔY140A): 78.5 nM
Kd (LIN28ΔF73A/Y140A): 589 nM
Kd (LIN28ΔF73A [6]): 72.4 nM
Kd (LIN28Δ [7]): 28.5 nM

B4: ZKD-binding riboprobe UAGGAGA (ssRNA)
RNA: UAGGAGA
IC50 (LIN28ΔF73A [8]): 1200 nM
IC50 (LIN28Δ [9]): 3500 nM
